Assay results from different studies.
Compare with care: the assays were run in different laboratories.
Target: Serine/threonine-protein kinase TAO2 (TAOK2, Homo sapiens, UniProt Q9UL54)
Sequence (Q9UL54 1-1235, as in one of the studies): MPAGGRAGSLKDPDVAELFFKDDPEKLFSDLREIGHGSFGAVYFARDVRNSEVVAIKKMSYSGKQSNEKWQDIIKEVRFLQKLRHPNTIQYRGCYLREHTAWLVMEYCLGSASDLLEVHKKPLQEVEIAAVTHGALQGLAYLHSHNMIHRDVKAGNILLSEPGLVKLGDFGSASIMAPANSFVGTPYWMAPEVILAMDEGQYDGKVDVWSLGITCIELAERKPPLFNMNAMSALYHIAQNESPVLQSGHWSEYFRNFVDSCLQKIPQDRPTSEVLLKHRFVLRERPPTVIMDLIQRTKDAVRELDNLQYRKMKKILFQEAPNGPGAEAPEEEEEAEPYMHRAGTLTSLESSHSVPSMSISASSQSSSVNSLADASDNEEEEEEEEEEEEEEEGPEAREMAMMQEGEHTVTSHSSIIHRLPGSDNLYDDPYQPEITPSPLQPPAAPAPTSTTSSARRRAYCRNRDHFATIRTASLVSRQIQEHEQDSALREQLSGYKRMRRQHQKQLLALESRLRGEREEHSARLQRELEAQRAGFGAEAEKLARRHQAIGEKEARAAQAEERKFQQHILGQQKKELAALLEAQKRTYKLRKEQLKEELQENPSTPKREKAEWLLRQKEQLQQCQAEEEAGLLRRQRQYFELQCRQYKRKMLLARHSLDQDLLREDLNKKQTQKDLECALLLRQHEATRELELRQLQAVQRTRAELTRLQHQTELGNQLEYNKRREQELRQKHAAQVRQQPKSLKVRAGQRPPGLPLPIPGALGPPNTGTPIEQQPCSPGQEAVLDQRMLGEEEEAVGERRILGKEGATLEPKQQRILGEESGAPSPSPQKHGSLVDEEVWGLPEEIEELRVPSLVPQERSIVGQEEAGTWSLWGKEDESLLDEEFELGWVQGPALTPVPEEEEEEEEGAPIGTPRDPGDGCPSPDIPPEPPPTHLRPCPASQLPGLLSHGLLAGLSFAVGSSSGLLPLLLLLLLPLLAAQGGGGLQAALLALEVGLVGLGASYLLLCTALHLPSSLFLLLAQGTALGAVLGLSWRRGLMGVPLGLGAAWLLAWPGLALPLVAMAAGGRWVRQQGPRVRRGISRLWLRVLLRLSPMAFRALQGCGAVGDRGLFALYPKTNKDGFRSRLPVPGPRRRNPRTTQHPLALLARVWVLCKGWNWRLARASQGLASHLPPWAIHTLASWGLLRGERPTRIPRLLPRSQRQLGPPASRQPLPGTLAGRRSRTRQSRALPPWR

For O=C1CCc2cc(Nc3cc(OC4CCOCC4)c([N+](=O)[O-])cc3Cl)ccc2N1, the remaining binding was 82% (cell-free assay; competition with immobilised ligand; 1 µM).
With CNC(=O)c1cc(Oc2ccc(NC(=O)Nc3ccc(Cl)c(C(F)(F)F)c3)cc2)ccn1 the inhibition was 84% (enzyme activity; inhibitor; 0.3 µM).
CN1CCN(c2cnc3c(C4CCN(C(=O)c5ccc(OC(F)(F)F)cc5N)CC4)ncnc3c2)CC1 has a remaining binding of 100% (cell-free assay; competition with immobilised ligand; 1 µM).
CCN(CC)c1ccc(C2=NNC(=O)CC2C)cc1[N+](=O)[O-] (centres unmarked) gave a remaining activity of 95% (enzyme activity; inhibitor; 10 µM).
With C[C@@H](c1cccc(C#N)c1)n1cc(Cl)cc(C(N)=O)c1=N the remaining binding was 84% (cell-free assay; competition with immobilised ligand; 1 µM).
For COc1cccc2c(NCc3ccccc3)nc(-n3c(N)nc4ccccc43)nc12, the inhibition was -6.8% (target engagement in cells; inhibitor; chemoproteomics; 20 mM).
For Cc1ccc(Nc2nccc(N(C)c3ccc4c(C)n(C)nc4c3)n2)cc1S(N)(=O)=O, the inhibition was 93% (enzyme activity; inhibitor; 10 µM).
CSc1nc(C)c(-c2ccnc(Nc3ccc(N4CCOCC4)cc3)c2)[nH]1 gave an inhibition of 2.1% (enzyme activity; inhibitor; 10 µM).
The remaining binding of O=C(Nc1ccc(Oc2ccc(F)cc2)cc1)N1CCc2ncccc2[C@H]1c1ccc(F)cc1 is reported as 100% (cell-free assay; competition with immobilised ligand; 1 µM).
With CCCOc1ccc(OC)c(F)c1C(=O)c1ccc(C(=O)N[C@@H]2CNC[C@H]2NC(=O)c2ccc3[nH]ncc3c2)cc1 the remaining activity was 95% (enzyme activity; inhibitor; 10 µM).
CC(=O)N1CCC(c2ccc(C(=O)NC3=NCCN3)cc2C(F)(F)F)CC1 has a remaining binding of 100% (cell-free assay; competition with immobilised ligand; 1 µM).
c1ccc(CNc2nc(N3CCOc4ccccc43)nc3c2CCCC3)cc1 gave an inhibition of -2.6% (target engagement in cells; inhibitor; chemoproteomics; 20 mM).
The binding vs control of Fc1cccc(-n2cnc3c(NCc4nc5c(F)c(F)ccc5[nH]4)nc(N4CCOCC4)nc32)c1 is reported as 35% (binding; competition with immobilised ligand; 10 µM).
COc1cc(-c2cc(-c3ccc(N4CCNCC4)cc3)cnc2C)cc(OC)c1OC gave an inhibition of 2% (enzyme activity; inhibitor; 1 µM).
The inhibition of CCN(CC)CCNC(=O)c1c(C)[nH]c(/C=C2\C(=O)Nc3ccc(F)cc32)c1C is reported as 29% (enzyme activity; inhibitor; 10 µM).
Nc1ncnc2occ(-c3ccc(NC(=O)Nc4cc(C(F)(F)F)ccc4F)cc3)c12 gave a remaining signal of 0% (cell-free assay; inhibitor; 20 µM).
CC(C)(C)c1nc2c(s1)c1nc(N)ncc1c1ccc(NS(=O)(=O)c3c(F)cccc3F)c(F)c12 gave a remaining activity of 84% (enzyme activity; inhibitor; radiometric; 1 µM).
